According to ChEMBL document CHEMBL1135021, “Biotinylated lithocholic acids for affinity chromatography of mammalian DNA polymerases alpha and beta” (Bioorg Med Chem Lett, 2002):

What was measured:
[1] = target: T1, DNA polymerase beta (Rattus norvegicus, UniProt P06766); assay: Inhibition constant at a concentration of 10 uM on rat DNA polymerase beta as a function of nucleotide substrate concentration
Method in brief: (§1)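 Kinetic runs used calf thymus pol α or rat pol β (0.05 units each) preincubated with compound at 0 °C for 10 min in Tris–HCl pH 7.5/DTT/glycerol/EDTA buffer. Either poly(dA)/oligo(dT)12–18 (2/1) template-primer or dTTP substrate was varied. Km and Vmax came from double reciprocal plots, Ki from Dixon plots.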

[2] = target: Nucleic Acid; assay: Inhibition constant at a concentration of 5 uM on calf DNA polymerase alpha as a function of template primer dose; assay type: nucleic-acid assay, Bos taurus; method in brief: as §1
[3] = target: T1, DNA polymerase beta; assay: Inhibitory effect on the activity of mammalian DNA polymerase beta was determined by inhibitory dose curves
Method in brief: (§2)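 Calf thymus pol α (immunoaffinity-purified) and rat pol β, 0.05 units each final, with poly(dA)/oligo(dT)12–18 (2/1) and dTTP. Compounds in DMSO, sonicated 30 s, then preincubated with enzyme at 0 °C for 10 min in 50 mM Tris–HCl pH 7.5, 1 mM DTT, 50% glycerol, 0.1 mM EDTA. Mixtures added to standard reactions; activity without compound taken as 100%. IC50 from dose–response curves.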

[4] = target: T1, DNA polymerase beta; assay: Inhibition constant at a concentration of 10 uM on rat DNA polymerase beta as a function of template primer dose; method in brief: as §1
[5] = target: Nucleic Acid; assay: Inhibition constant at a concentration of 5 uM on calf DNA polymerase alpha as a function of nucleotide substrate concentration; assay type: nucleic-acid assay, Bos taurus; method in brief: as §1
[6] = target: Nucleic Acid; assay: Inhibitory effect on the activity of mammalian DNA polymerase alpha was determined by inhibitory dose curves; assay type: nucleic-acid assay, Bos taurus; method in brief: as §2
[7] = target: T1, DNA polymerase beta; assay: Inhibitory effect on the activity of rat DNA polymerase beta was determined by inhibitory dose curves
Method in brief: (§3)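 Rat DNA pol β, 0.05 units, with poly(dA)/oligo(dT)12-18 template-primer and dTTP substrate. Compounds in DMSO at various concentrations, sonicated 30 s, then preincubated with enzyme in 50 mM Tris–HCl pH 7.5, 1 mM DTT, 50% glycerol, 0.1 mM EDTA at 0 °C for 10 min before addition to the reaction mix. Activity without compound was set as 100%, and IC50 was read from dose–response curves.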

[8] = target: T1, DNA polymerase beta; assay: Inhibition constant at a concentration of 5 uM on rat DNA polymerase beta as a function of nucleotide substrate concentration
Method in brief: (§4)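 Rat DNA pol β (0.05 units final) with poly(dA)/oligo(dT)12-18 (2/1) as template-primer and dTTP as nucleotide substrate. Inhibitor was dissolved in DMSO, sonicated 30 s, then preincubated with enzyme at 0 °C for 10 min in 50 mM Tris-HCl pH 7.5, 1 mM DTT, 50% glycerol and 0.1 mM EDTA. The mix was added to standard reactions with template-primer or dTTP varied. Ki came from double-reciprocal and Dixon plots.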

[9] = target: T1, DNA polymerase beta; assay: Inhibition constant at a concentration of 5 uM on rat DNA polymerase beta as a function of template primer dose; method in brief: as §4
[10] = target: Nucleic Acid; assay: Inhibition constant at a concentration of 25 uM on calf DNA polymerase alpha as a function of nucleotide substrate concentration; assay type: nucleic-acid assay, Bos taurus
Method in brief: (§5)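 Calf thymus DNA pol α (immunoaffinity-purified), 0.05 units. Compound in DMSO, sonicated 30 s, preincubated with enzyme in 50 mM Tris–HCl pH 7.5, 1 mM DTT, 50% glycerol, 0.1 mM EDTA at 0 °C for 10 min. Activity measured varying poly(dA)/oligo(dT)12-18 (2/1) template-primer or dTTP nucleotide substrate. Km and Vmax were taken from double reciprocal plots and Ki from Dixon plots.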

[11] = target: Nucleic Acid; assay: Inhibition constant at a concentration of 25 uM on calf DNA polymerase alpha as a function of template primer dose; assay type: nucleic-acid assay, Bos taurus; method in brief: as §5
[12] = tested on: Nucleic Acid; assay: Inhibitory effect on the activity of calf thymus DNA polymerase alpha was determined by inhibitory dose curves; assay type: nucleic-acid assay, Bos taurus
Method in brief: as §3, with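 “Calf thymus” for “Rat”, “α (immunoaffinity-purified),” for “β,”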

C[C@H](CCC(=O)O)[C@H]1CC[C@H]2[C@@H]3CCC4C[C@@H](OC(=O)CCNC(=O)CCCCCNC(=O)CCCCCNC(=O)CCCCC5SCC6NC(=O)NC65)CC[C@]4(C)[C@H]3CC[C@]12C (stereo partly specified)
Ki [1]: 20.1 µM | Ki [2]: 7.7 µM | IC50 [3]: 32 µM | Ki [4]: 12.8 µM | Ki [5]: 5.5 µM | IC50 [6]: 10 µM

C[C@H](CCC(=O)O)[C@H]1CC[C@H]2[C@@H]3CCC4C[C@@H](O)CC[C@]4(C)[C@H]3CC[C@]12C (stereo partly specified)
IC50 [7]: 11 µM | Ki [8]: 6.6 µM | Ki [9]: 4.7 µM | Ki [10]: 22.5 µM | Ki [11]: 15.3 µM | IC50 [12]: 40 µM

C[C@H](CCC(=O)O)[C@H]1CC[C@H]2[C@@H]3CCC4C[C@@H](OC(=O)CCNC(=O)CCCCC5SCC6NC(=O)NC65)CC[C@]4(C)[C@H]3CC[C@]12C (stereo partly specified)
IC50 [7]: 31 µM | IC50 [12]: 29 µM

C[C@H](CCC(=O)O)[C@H]1CC[C@H]2[C@@H]3CCC4C[C@@H](OC(=O)CCNC(=O)CCCCCNC(=O)CCCCC5SCC6NC(=O)NC65)CC[C@]4(C)[C@H]3CC[C@]12C (stereo partly specified)
IC50 [7]: 46 µM | IC50 [12]: 42 µM
